# Experimental data as given in ChEMBL document CHEMBL1142703, “Novel ligands for the chemokine receptor-3 (CCR3): a receptor-modeling study based on 5D-QSAR” (J Med Chem, 2005).
# Biological target: T1, C-C chemokine receptor type 3 (Homo sapiens, UniProt P51677)
# T1 sequence (P51677 whole entry): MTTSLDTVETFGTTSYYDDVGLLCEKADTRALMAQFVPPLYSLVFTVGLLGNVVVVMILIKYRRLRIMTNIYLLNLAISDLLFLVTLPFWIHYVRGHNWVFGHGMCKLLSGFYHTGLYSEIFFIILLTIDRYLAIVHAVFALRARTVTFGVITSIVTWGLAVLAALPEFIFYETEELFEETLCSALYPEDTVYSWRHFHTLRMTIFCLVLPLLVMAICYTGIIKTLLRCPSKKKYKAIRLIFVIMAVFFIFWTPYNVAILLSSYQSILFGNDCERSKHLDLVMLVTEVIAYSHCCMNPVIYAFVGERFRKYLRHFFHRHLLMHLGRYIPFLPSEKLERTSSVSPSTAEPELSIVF
# Assay: Inhibition of [125I]eotaxin-1 binding to human chemokine receptor (hCCR3-C1)
# How it was run: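 K562 leukemia myelogenic blast cells transfected with human CCR3 (hCCR3-C1). Binding of the radioligand 125I-eotaxin-1 was measured in a scintillation proximity format. Controls: specific binding with no displacer added, and nonspecific binding with unlabeled eotaxin or test compound added. Bound radioactivity was counted by scintillation. Ki was obtained by iterative fitting of the data to a law-of-mass-action model.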
compound,measurement,value
Cc1ccc(CCNCC(c2ccccc2)N2CCN(C)CC2)cc1 (stereo unspecified),Ki,11.6 µM
